ATG4B inhibitor = inhibitors of human ATG4B cysteine protease; inhibition, % at 8.33 µM; Q9Y4P1; AID 504462; ATG4B cleavage of LC3-PLA2, NBD-HPC fluorescence, 1 h; 0.51% of 340,000 active; in the data active means inhibition above about 40%
SMARCA2 act = activators of SMARCA2 function | AID 652017 | MG213 cells, MMTV-luciferase reporter, dexamethasone, overnight | activation, % at 9.1 µM | 1% of 370,000 active; in the data active means activation above about 7.8%
MC4R antagonist = human MC4R antagonism in cAMP assay; MC4R-expressing cells, MTII-stimulated cAMP, LANCE TR-FRET; 0.48% of 360,000 active; inhibition, % at 6.5 µM;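 active means inhibition above its plate's cutoff, the mean of tested wells on that plate plus 3 SD, cut at about 29% in these data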
Target sequence (P32245 whole entry, looked up): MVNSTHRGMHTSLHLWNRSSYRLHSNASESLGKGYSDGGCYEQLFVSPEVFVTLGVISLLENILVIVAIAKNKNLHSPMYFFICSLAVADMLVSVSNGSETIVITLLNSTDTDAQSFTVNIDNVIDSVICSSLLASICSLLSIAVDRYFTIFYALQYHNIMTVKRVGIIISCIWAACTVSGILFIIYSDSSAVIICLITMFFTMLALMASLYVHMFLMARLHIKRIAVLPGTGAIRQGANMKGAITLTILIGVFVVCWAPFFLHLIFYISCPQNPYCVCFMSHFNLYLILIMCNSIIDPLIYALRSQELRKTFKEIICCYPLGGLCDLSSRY
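material = U2OS cells stably expressing human melanocortin 4 receptor (MC4R) | also added = Melanotan II challenge | dosing = single nominal compound dose of 6.5 µM | detection = TR-FRET with Eu-cAMP and labeled anti-cAMP, 671 nm | replication = singlicate | timing = compound 30 min, challenge 1 h, detection 1 h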
MC4R barr agon = human MC4R agonism via beta-arrestin | P32245 | U2OS MC4R beta-arrestin complementation, luminescence; percent of melanotan II response, DMSO zero | activation, % at 8.9 µM | 0.98% of 360,000 active | AID 540308;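 active means activation above a per-plate cutoff, the mean activation of sample wells on that plate plus 3 SD, cut at about 8% in these data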
MPTP inh = blocks calcium-induced mitochondrial swelling | 1.4% of 360,000 active | AID 602449 | inhibition, % at 10 µM | isolated mouse mitochondria, Ca2+ swelling absorbance, 30 min;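 active means inhibition of 50% or more, scaled per plate between neutral and stimulator controls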
ATG4B conf = ATG4B (human) inhibition, single-dose confirmed | shares compounds with ATG4B inhibitor | ATG4B protease fluorescent substrate cleavage assay | inhibition, % at 8.33 µM | 92% of 320 active; in the data active means inhibition above about 39%
PLA2 ctr = counter-screen for ATG4B inhibitors: human phospholipase A2. shares compounds with ATG4B inhibitor. purified PLA2, NBD-C6-HPC fluorescence, 45 min. inhibition, % at 8.33 µM. 66% of 1,600 active. AID 588402; in the data active means inhibition above about 50%
Target sequence (P04054 whole entry, looked up): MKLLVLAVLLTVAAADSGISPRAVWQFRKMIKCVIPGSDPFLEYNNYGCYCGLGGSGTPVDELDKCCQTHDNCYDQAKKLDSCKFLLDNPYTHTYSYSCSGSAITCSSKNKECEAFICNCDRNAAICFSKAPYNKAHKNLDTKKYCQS
A number is an active result; n = inactive; x = not tested or not shown. Compounds with a hit are over-represented: about 4.1% of the library has one in this group of screens.

SMILES | ATG4B inhibitor | SMARCA2 act | MC4R antagonist | MC4R barr agon | MPTP inh | PLA2 ctr | others
CC(=O)c1cc2c(C)c(C(=O)c3ccccc3)oc2cc1O | 40 | n | n | n | n | n
Cc1c(Cl)cccc1NC(=S)NCc1cccn1C | 47 | n | n | n | n | 66
Cc1ccc(-c2cc(-c3nnc(SCC(=O)N4c5ccccc5Sc5ccc(Cl)cc54)n3N)[nH]n2)cc1 | x | n | x | x | x | x
Cc1ccc(NC(=O)CSc2nnc3c(n2)[nH]c2ccccc23)cc1 | n | n | n | n | n | x
CC(=O)N[C@@H]1C[C@@H]2O[C@H](CO)CC[C@@H]2O[C@@H]1CCc1ccc(-c2ccc(F)cc2)cc1 | x | n | x | x | x | x
Cc1ccc(NC(=S)NNc2ccc([N+](=O)[O-])cc2S(=O)(=O)Nc2ccccc2C(=O)O)cc1C | 74.0 | n | n | n | n | 70.7
CCOc1ccc(N2CC(O)=C(c3nc4ccccc4c(=O)[nH]3)C2=N)cc1 | n | n | n | n | n | x
O=[N+]([O-])c1ccccc1-c1cc(-c2cc(Cl)ccc2O)n[nH]1 | 88 | n | n | n | n | 85
COc1ccc(-c2nc(-c3cccnc3)no2)cc1 | n | n | n | n | n | x
O=C(NC(=S)Nc1ccccc1N1CCCC1)c1ccc(F)cc1 | n | n | n | n | n | x
O=C(c1ccc(-n2c(SCc3cc(F)ccc3F)nc3ccccc3c2=O)cc1)N1CCOCC1 | 47.0 | n | n | n | n | n | ATG4B conf=63.2
CCOC(=O)c1cnn(-c2cc(C)cc(C)c2)c1N | n | n | n | n | n | x
Cc1cc(Nc2ccc(Cl)cc2)n(-c2cccc(Cl)c2)n1 | 41 | n | n | n | n | 63
CCOC(=O)c1c(-c2ccccc2)oc2ccc(OC(C)C(=O)O)cc12 (stereo not given) | n | n | n | n | n | x
COC(=O)[C@]12C[C@H](CC(=O)N3CCN(C(=O)c4ccco4)CC3)C(=O)N(CCC3=CCCCC3)C1=C[C@H](C(C)(C)C)O[C@@H]2C | x | n | x | x | x | x
Oc1ccccc1CN(Cc1ccco1)CC(O)COCc1ccc(Cl)cc1 (stereo not given) | 40 | n | n | n | n | n
CCCCCCCCNS(=O)(=O)/C=C/c1ccc(OC)cc1CNC(=O)OC(C)(C)C | x | n | x | x | x | x
Cc1ccccc1N=C1NC(=O)/C(=C/c2cccn2-c2cccc(C(=O)O)c2)S1 | 43.5 | n | x | x | x | n | ATG4B conf=58.6
Cc1sc(NC(=O)c2ccccc2)c(C(=O)c2ccccc2)c1C | 50.2 | n | n | n | n | n | ATG4B conf=72.8
O=C(O)CN1C(=O)/C(=C\c2cc([N+](=O)[O-])ccc2OCc2ccccc2Cl)SC1=S | 75 | n | n | n | n | 60
CC(=O)N1CCN(C(=O)c2cc(S(=O)(=O)Nc3ccc(S(C)(=O)=O)cc3)ccc2Cl)CC1 | n | n | n | n | n | x
O=C1CCCC2=C1C1(CCCCC1)N=C(Nc1nc3ccccc3o1)N2 | 66 | n | n | n | n | 76
Cc1cc(Nc2cc(Cl)cc(Cl)c2)cc(=O)n1-c1cc(Cl)cc(Cl)c1 | x | n | x | x | x | x
COc1ccccc1C(=O)N1CCC2CCN(C(=O)OC(C)(C)C)C2C1 (stereo not given) | x | n | x | x | x | x
CCS(=O)(=O)N1Cc2ccccc2CC1C(=O)Nc1nnc(SCc2c(Cl)cccc2Cl)s1 (stereo not given) | 74 | n | n | n | n | 64
SMILES | ATG4B inhibitor | SMARCA2 act | MC4R antagonist | MC4R barr agon | MPTP inh | PLA2 ctr | others
COC(=O)C1=C(N)N(c2ccccc2C(F)(F)F)C2=C(C(=O)CCC2)C1c1ccc2c(c1)OCO2 (stereo not given) | 54 | n | n | n | n | 68
O=[N+]([O-])c1cc2oc3c(c2c(C=NCc2ccccc2)c1O)CCCC3 | 76 | n | n | n | n | n | ATG4B conf=48
CC1CCN(C(C)C(=O)Nc2ccccc2-c2ccccc2)CC1 (stereo not given) | 43 | n | n | n | n | 53
S=c1[nH]nc(-c2cc(-c3ccco3)[nH]n2)n1-c1ccccc1Cl | 50 | n | n | n | n | n
O=C(NC(NC1CCS(=O)(=O)C1)C(Cl)(Cl)Cl)c1cccc(Cl)c1 (stereo not given) | n | n | n | n | n | x
CN(C)/N=C/C=C1\CC/C(=C\c2ccc(Br)cc2)C1=O | n | n | n | n | n | x
COc1cc2c(cc1NC(=O)C(C)Sc1ccc(NC(C)=O)cc1)oc1ccccc12 (stereo not given) | 44 | n | n | n | n | n | ATG4B conf=91
Cc1c(Cl)c([N+](=O)[O-])nn1Cc1ccc(C(=O)N/N=C\c2cccc(Br)c2)o1 | 58 | n | n | n | n | 68
O=C(CCCCCNc1nc(=S)[nH]c2ccccc12)NCCc1c[nH]c2ccccc12 | n | n | n | n | n | x
Cc1sc2nc(C3CC3)nc(SCC(=O)N3c4ccccc4CC3C)c2c1C (stereo not given) | 68 | x | n | n | n | 85
CCNc1ccc(Br)cc(C(=O)/C=C/c2ccccc2Cl)c1=O | 51 | n | n | n | n | n
Cc1occc1C(=O)N1CCCC(Nc2ccc(C(C)C)cc2)C1 (stereo not given) | 50 | n | n | n | n | 58
CCOC(=O)N1CCN(C(=O)C[C@H]2C[C@@]3(C(=O)OC)C(=C[C@H](COCc4ccccc4)O[C@@H]3C)N(CCC3=CCCCC3)C2=O)CC1 | x | n | x | x | x | x
CC(=O)Nc1ccc(CCc2nc3ccccc3[nH]2)cc1 | n | n | n | n | n | x
O=C(O)CN1C(=O)/C(=C\c2cc(Br)ccc2OCc2ccc(Cl)cc2)SC1=S | 52 | n | n | n | n | n | ATG4B conf=53
CC(C)(C)c1ccc(S(=O)(=O)N2CCCCC2)cc1 | n | n | n | n | n | x
COc1ccc(Cn2cc(CN3[C@@H](Cc4ccccc4)COc4cc(Br)ccc4S3(=O)=O)nn2)cc1 | x | n | x | x | x | x
Cc1nn(-c2ccccc2)cc1C(c1c(N)[nH]c(=S)[nH]c1=O)c1c(N)[nH]c(=S)[nH]c1=O | 46 | n | n | n | n | n
Cc1ccccc1-c1nnn(Cc2ccc(F)cc2Cl)n1 | 44 | n | n | n | n | n
S=C(NCC1CCCCC1)Nc1cccnc1 | n | n | n | n | n | x
COC(=O)[C@]1(C#N)CC(=O)N(Cc2ccc(Cl)cc2)[C@@H]1c1ccc(OC)cc1 | x | n | x | x | x | x
Cc1ccc(OC(=O)COc2ccccc2)c(-n2nc3ccccc3n2)c1 | n | n | n | n | n | x
Cc1ccc(O)c(-c2cc(-c3ccccc3C)[nH]n2)c1 | 55 | n | n | n | n | 62
COc1ccc(C(C)=O)cc1CSc1nc2ccccc2c(=O)n1-c1cccc(C)c1 | 79 | n | n | n | n | n | ATG4B conf=50
COCCCNC(=O)[C@@H](Cc1ccccc1)NC(=O)[C@H]1O[C@@H](n2ccc(=O)[nH]c2=O)[C@H](O)[C@@H]1O | x | n | x | x | x | x

Screening results as filed in PubChem BioAssay.
